Assay results pooled from the literature.
Lines come from different studies, so protocols differ. pIC50: −log10 of the molar value.
Cell line: HCT-116
Observed: cell growth or viability

| SMILES | method | time | endpoint | value |
| --- | --- | --- | --- | --- |
| CONC(=O)c1cccc2c1cc(C)n2-c1nc2c(c(NCc3ccccc3)n1)CCCN2 | ATP luminescence | 72 h | pIC50 | 6.15 |
| O=C1CSC(=Nc2cc(C(F)(F)F)ccc2-c2nnc(N3C(=O)CSC3=Nc3ccc([N+](=O)[O-])cc3)s2)N1c1ccc([N+](=O)[O-])cc1 | MTT |  | pIC50 | 4.13 |
| O=c1cc(OCc2cc(-c3ccc(Cl)cc3Cl)no2)c2ccccc2o1 | MTS | 72 h | pIC50 | < 4.00 |
| O=C(CSc1nc2ccccc2s1)N/N=C/c1ccc(OCC(=O)Nc2ccc(Br)cc2)cc1 | MTS | 72 h | pIC50 | < 4.00 |
| Cc1cccc(N=C2C(=O)N(Cc3ccc(Br)cc3)c3ccccc32)c1 | MTT | 48 h | pIC50 | 5.09 |
| O=c1[nH]cc(F)c(=O)[nH]1 | MTT | 72 h | pIC50 | 5.51 |
| CC(C)c1cccc(C(C)C)c1N=C1C(=O)N(Cc2ccccc2)c2ccccc21 | MTT | 48 h | pIC50 | 4.93 |
| Fc1ccc2c(-c3ncc(-c4ccccc4)o3)nn(Cc3ccccc3)c2c1 |  | 48 h | pIC50 | 4.08 |
| Cc1cc2c(C(N)=O)cccc2n1-c1nc(NCc2ccccc2)c2c(n1)NC(C)CC2 (centres unmarked) | ATP luminescence | 72 h | pIC50 | 6.05 |
| O=c1cc(OCc2cc(-c3ccccn3)no2)c2ccccc2o1 | MTS | 72 h | pIC50 | < 4.00 |
| O=C1CSC(=Nc2cc([N+](=O)[O-])ccc2[N+](=O)[O-])N1c1nnc(-c2ccc(C(F)(F)F)cc2N=C2SCC(=O)N2c2cc([N+](=O)[O-])ccc2[N+](=O)[O-])s1 | MTT |  | pIC50 | 4.09 |
| CC(C)c1cccc(C(C)C)c1N=C1C(=O)N(Cc2ccc(Br)cc2)c2ccccc21 | MTT | 48 h | pIC50 | 4.43 |
| O=C1CS/C(=N\c2cc(C(F)(F)F)ccc2-c2nnc(N3C(=O)CS/C3=N\c3ccc(F)cc3)s2)N1c1ccc(F)cc1 | MTT |  | pIC50 | 4.67 |
| O=[N+]([O-])c1cc(Br)c(O)c(C=NNc2ccc(C(F)(F)F)cc2)c1 | MTT | 24 h | pIC50 | 5.03 |
| FC(F)(F)c1cc(OCc2cc(-c3ccccc3)no2)c2ccccc2n1 | MTS | 72 h | pIC50 | < 4.00 |
| O=C(C=Cc1cccs1)c1ccc(OCCCCOc2ccc(C(=O)C=Cc3cccs3)cc2)cc1 | MTT | 48 h | pIC50 | 3.45 |
| FC(F)(F)c1cc(OCc2cc(-c3ccc(Cl)cc3Cl)no2)c2ccccc2n1 | MTS | 72 h | pIC50 | < 4.00 |
| CC(=O)OC[C@H]1O[C@@H](n2cc(Cn3c(C(C)=O)nc4ccccc43)nn2)[C@H](OC(C)=O)[C@@H](OC(C)=O)[C@H]1OC(C)=O | LDH | 48 h | pIC50 | 5.19 |
| Cc1noc(-c2nn(Cc3ccc(Cl)cc3Cl)c3ccccc23)n1 |  | 48 h | pIC50 | 3.72 |
| Cc1cc(C)n(Cn2ccnc2)n1 | MTT | 24 h | pIC50 | 4.67 |
| O=P1(C2CCCCC2)CCCCC1 | MTT | 72 h | pIC50 | 4.86 |
| O=C1CS/C(=N\c2ccccc2O)N1c1nnc(-c2ccc(C(F)(F)F)cc2/N=C2\SCC(=O)N2c2ccccc2O)s1 | MTT |  | pIC50 | 4.39 |

| SMILES | method | time | endpoint | value |
| --- | --- | --- | --- | --- |
| O=[N+]([O-])c1ccc(O)c(C=NNc2ccc(Br)cc2)c1 | MTT | 24 h | pIC50 | 5.14 |
| C#CCn1c(C2CC(c3ccc(F)cc3)=NN2C(C)=O)nc2ccccc21 (centres unmarked) | LDH | 48 h | pIC50 | 5.16 |
| Cc1cc2c(C(N)=O)cccc2n1-c1nc2c(c(OCc3ccccc3)n1)CCCN2 | ATP luminescence | 72 h | pIC50 | 5.47 |
| Cc1cc(NS(=O)(=O)c2ccc(NC(=O)/C(C#N)=C/c3ccc(N4CCCCC4)cc3)cc2)no1 | MTT | 48 h | pIC50 | 4.84 |
| CC(C)c1ccc(/C=C2\N=C(SCC(=O)O)N(c3ccccc3)C2=O)cc1 | MTT |  | IC50 | 44.3 mg/L |
| c1ccc(-c2noc(-c3nn(Cc4ccc5ccccc5c4)c4ccccc34)n2)cc1 |  | 48 h | pIC50 | 3.76 |
| CC(C)CNC(=S)N/N=C/c1cccc2cc3ccccc3nc12 | MTT | 48 h | pIC50 | < 4.30 |
| CC(C)c1ccc(/C=C2\N=C(SCc3ccccc3)N(c3ccccc3)C2=O)cc1 | MTT |  | IC50 | 72.9 mg/L |
| O=C(C=Cc1cccs1)c1ccc(OCCOc2ccc(C(=O)C=Cc3cccs3)cc2)cc1 | MTT | 48 h | pIC50 | 4.74 |
| CNC(=S)N/N=C/c1cccc2cc3ccccc3nc12 | MTT | 48 h | pIC50 | 4.66 |
| O=C1C(=Nc2ccccc2I)c2ccccc2N1Cc1ccc(Br)cc1 | MTT | 48 h | pIC50 | 5.88 |
| Fc1ccc2c(-c3nnc(Cc4ccccc4)[nH]3)nn(Cc3ccc(Cl)cc3Cl)c2c1 |  | 48 h | pIC50 | 4.66 |
| COc1cccc2c1C(=O)c1c(O)c3c(c(O)c1C2=O)C[C@@](O)(C(=O)CO)C[C@@H]3O[C@H]1C[C@H](N)[C@H](O)[C@H](C)O1 | MTT | 24 h | pIC50 | 5.97 |
| COc1cc(N=C2C(=O)N(Cc3ccccc3)c3ccccc32)cc(OC)c1 | MTT | 48 h | pIC50 | 5.06 |
| COc1ccc(N(Cc2csc(-c3ccc(Br)cc3)n2)C(=O)CCCCCC(=O)NO)cc1 | MTT | 72 h | pIC50 | 5.66 |
| COc1cccc2c1C(=O)c1c(O)c3c(c(O)c1C2=O)C[C@@](O)(C(=O)CO)C[C@@H]3O[C@H]1C[C@H](N)[C@H](O)[C@H](C)O1 |  | 96 h | pIC50 | 8.42 |
| O=C1C(=Nc2ccc(Cl)cc2Br)c2ccccc2N1Cc1ccc(Br)cc1 | MTT | 48 h | pIC50 | 6.22 |
| CCOC(=O)c1cc(C)n(Cn2cnc3ccccc32)n1 | MTT | 24 h | pIC50 | 4.32 |
| O=C1C(=Nc2ccc(Cl)cc2)c2ccccc2N1Cc1ccc(Br)cc1 | MTT | 48 h | pIC50 | 4.67 |
| FC(F)(F)c1ccc(-c2nnc(-c3nn(Cc4ccc(Cl)cc4Cl)c4ccccc34)o2)cc1 |  | 48 h | pIC50 | 3.49 |
| N/C(=N\O)c1ccc(-c2cc(CNc3cccc4cccnc34)on2)cc1 | MTS | 72 h | pIC50 | < 4.00 |
| O=C1C(=Nc2ccc(Cl)cc2Br)c2ccccc2N1Cc1ccc([N+](=O)[O-])cc1 | MTT | 48 h | pIC50 | 4.60 |
